This note sets out measurements from ChEMBL document CHEMBL5126550, “In Silico Optimized Stapled Peptides Targeting WASF3 in Breast Cancer” (2022).

The structures appear in SMILES notation. The source made the active and inactive calls. The rule behind the calls is not given here. Square brackets hold non-standard residues; d marks the D form. Peptide text beside a SMILES is read from it. Gly(pent-4-enyl) = C=CCCC[C@H](N)C(=O)O

In test [1] the test system is MDA-MB-231. The experiment in a line: Antiinvasive activity against human MDA-MB-231 cells assessed as reduction in cell motility at 2 uM incubated for 18 hrs by wound healing assay. The format is functional, cell-based.
Test [2] has as its target T1, Actin-binding protein WASF3 (Homo sapiens) (UniProt Q9UPY6).
T1 sequence (whole entry): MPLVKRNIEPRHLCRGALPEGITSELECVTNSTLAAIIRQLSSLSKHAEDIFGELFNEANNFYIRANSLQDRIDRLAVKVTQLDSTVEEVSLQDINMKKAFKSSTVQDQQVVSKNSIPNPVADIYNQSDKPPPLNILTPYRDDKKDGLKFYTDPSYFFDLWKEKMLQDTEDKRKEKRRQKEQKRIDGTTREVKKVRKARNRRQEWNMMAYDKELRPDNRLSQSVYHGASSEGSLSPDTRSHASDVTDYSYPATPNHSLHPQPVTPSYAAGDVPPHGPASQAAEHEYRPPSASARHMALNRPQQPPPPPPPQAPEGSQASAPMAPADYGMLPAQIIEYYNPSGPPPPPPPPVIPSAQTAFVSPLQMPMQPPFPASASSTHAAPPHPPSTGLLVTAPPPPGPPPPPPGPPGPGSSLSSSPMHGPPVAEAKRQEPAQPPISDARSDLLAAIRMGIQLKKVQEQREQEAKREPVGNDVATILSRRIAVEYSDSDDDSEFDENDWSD
In words: Degradation of WASF3 in human serum starved MDA-MB-231 cells assessed as reduction in ABI2 expression at 2 uM measured after 72 hrs by Western blot analysis. Format: cell-based. An outline of the steps: (§1)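 Cells treated 72 h with peptides or controls. Lysates immunoblotted for ABI2 and WASF3. Band densitometry from three independent Western blots.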

Test [3] concerns the target T1, Actin-binding protein WASF3 (Homo sapiens). The experiment in a line: Degradation of WASF3 in human serum starved MDA-MB-231 cells assessed as reduction in WASF3 expression at 2 uM measured after 72 hrs by Western blot analysis. The format is cell-based. In a few lines: as §1
(In general: Immunoblotting shows a protein as a band on a membrane.)

Test [4] deals with MDA-MB-231. In words: Drug uptake in human MDA-MB-231 cells by measuring uptake of fluorescence intensity in cytoplasm at 10 uM measured after 4 hrs by fluorescence microscopy method. Format: functional, cell-based. An outline of the steps:
(§2)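 Cells incubated 4 h with 5(6)-carboxyfluorescein-labeled peptide (2 μM or 10 μM) or DMSO. Cytoplasmic fluorescence imaged by fluorescence microscopy. n = 4.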

The test system of test [5] is MDA-MB-231. The experiment in a line: Drug uptake in human MDA-MB-231 cells by measuring uptake of fluorescence intensity in cytoplasm at 10 uM measured after 4 hrs by fluorescence microscopy method.
Test [6] concerns MDA-MB-231. In words: Antiinvasive activity against human MDA-MB-231 cells assessed as reduction in cell motility at 0.5 to 2 uM incubated for 18 hrs by wound healing assay relative to control. The format is functional. Set-up: scale not given: the % may be the effect or the level left. The note with it: dose 0.5-2 µM.
Test [7] deals with MDA-MB-231. The experiment in a line: Antiinvasive activity against human MDA-MB-231 cells assessed as reduction in cell motility incubated for 18 hrs by wound healing assay relative to control. Format: functional, cell-based. Conditions: dose 0.5-2 µM, DDE = dose-dependent effect.
Test [8] relates to MDA-MB-231. The experiment in a line: Antiinvasive activity against human MDA-MB-231 cells assessed as reduction in number of invading cells incubated for 24 hrs by crystal violet staining based matrigel trans well migration assay. Format: functional, cell-based. Conditions: dose 0.5-2 µM, DDE = dose-dependent effect. In a few lines:
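Matrigel invasion assay with peptide at 0.5–2 μM, scramble control (2 μM), reference peptide (10 μM) or DMSO. Invading cells fixed with paraformaldehyde, stained with crystal violet, imaged and counted in ImageJ. At least three independent assays; mean ± SD; one-way ANOVA with Bonferroni test.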

Test [9] relates to MDA-MB-231. In words: Downregulation of MMP9 expression in human MDA-MB-231 cells at 2 uM measured after 72 hrs by immunoblot analysis. Format: functional, cell-based. In a few lines: (§3)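 Cells exposed 72 h to peptides, scramble control or vehicle. MMP9 protein levels measured by immunoblotting and quantified by densitometry across three independent blots. Levels compared against scramble control and vehicle.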

The nature of test [10]: Downregulation of MMP9 expression in human MDA-MB-231 cells at 2 uM measured after 72 hrs by immunoblot analysis relative to control. Format: functional. In a few lines:
as §3

The subject of test [11] is MDA-MB-231. The experiment in a line: Induction of WRC disruption in human MDA-MB-231 cells assessed as increase in actin stress fiber formation at 2 uM incubated for 4 hrs by phalloidin-iFluor 594 dye based inverted fluorescent microscopic method. The format is functional, cell-based. In a few lines: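 Cells treated 4 h with biotin-labeled peptides, scramble control or DMSO. Cells then fixed, permeabilized and stained with phalloidin-iFluor 594 to show polymeric actin stress fibers by fluorescence imaging. n = 4.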

In test [12] the test system is MDA-MB-231. In words: Drug uptake in human MDA-MB-231 cells by measuring uptake of fluorescence intensity in cytoplasm at 2 uM measured after 4 hrs by fluorescence microscopy method. The format is functional, cell-based. In a few lines: as §2
Test [13] addresses Abl interactor 2 (Homo sapiens) (UniProt Q9NYB9). The experiment in a line: Binding affinity to ABI2 in human MDA-MB-231 cells at 2 uM measured after 4 hrs by measuring pulldown using streptavidin agarose resin by immunoblot analysis.

Sequence of Abl interactor 2 (Homo sapiens) (Q9NYB9 whole entry, looked up): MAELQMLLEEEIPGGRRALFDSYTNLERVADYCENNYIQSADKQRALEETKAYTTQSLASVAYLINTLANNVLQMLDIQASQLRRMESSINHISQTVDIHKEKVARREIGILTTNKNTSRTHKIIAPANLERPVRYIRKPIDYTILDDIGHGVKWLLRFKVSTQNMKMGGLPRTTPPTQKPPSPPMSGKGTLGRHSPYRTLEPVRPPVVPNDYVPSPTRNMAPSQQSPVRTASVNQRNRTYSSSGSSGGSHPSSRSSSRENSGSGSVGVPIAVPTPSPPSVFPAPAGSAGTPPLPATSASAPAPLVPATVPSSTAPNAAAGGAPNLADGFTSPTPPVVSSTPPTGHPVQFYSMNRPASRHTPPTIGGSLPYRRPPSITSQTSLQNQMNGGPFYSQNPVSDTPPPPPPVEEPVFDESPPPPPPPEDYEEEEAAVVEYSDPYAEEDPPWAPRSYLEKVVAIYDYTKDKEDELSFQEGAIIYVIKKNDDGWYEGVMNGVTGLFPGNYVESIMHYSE

On to `C=CCCC[C@H](NC(=O)[C@H](CO)NC(=O)[C@H](CC(C)C)NC(=O)[C@H](CCCCN)NC(=O)[C@H](CO)NC(=O)[C@H](CC(C)C)NC(=O)[C@H](CCC(N)=O)NC(=O)[C@H](CCCNC(=N)N)NC(=O)[C@@H](NC(=O)[C@@H](NC(=O)[C@@H](N)CCCCN)[C@@H](C)CC)[C@@H](C)CC)C(=O)N[C@@H](Cc1cnc[nH]1)C(=O)N[C@@H](C)C(=O)N[C@@H](CCC(=O)O)C(=O)N[C@@H](CCCC=C)C(=O)N[C@H](C(=O)N[C@@H](Cc1ccccc1)C(=O)NCC(=O)N[C@@H](CCC(=O)O)C(=O)N[C@@H](CC(C)C)C(=O)N[C@@H](Cc1ccccc1)C(=O)N[C@@H](CCCCN)C(=O)O)[C@@H](C)CC` (H-KIIRQLSKLS[Gly(pent-4-enyl)]HAE[Gly(pent-4-enyl)]IFGELFK-OH), for which, in the test on MDA-MB-231 [1], the result was Active.
For the compound `C=CCCC[C@H](NC(=O)[C@H](CO)NC(=O)[C@H](CC(N)=O)NC(=O)[C@@H](NC(=O)[C@H](CCCC=C)NC(=O)[C@H](CCCCN)NC(=O)[C@H](CCC(=O)O)NC(=O)[C@@H](N)CC(C)C)[C@@H](C)O)C(=O)N[C@@H](CC(C)C)C(=O)N[C@@H](C)C(=O)N[C@@H](CCCCN)C(=O)N[C@H](C(=O)N[C@H](C(=O)N[C@@H](CCCNC(=N)N)C(=O)N[C@@H](CCC(N)=O)C(=O)N[C@@H](CC(C)C)C(=O)O)[C@@H](C)CC)[C@@H](C)CC` (H-LEK[Gly(pent-4-enyl)]TNS[Gly(pent-4-enyl)]LAKIIRQL-OH), the result in test [2] and in test [3] was Active. Also, the Drug uptake entry with MDA-MB-231 [4] (dose 10.0 µM) and in the test on MDA-MB-231 [5] was “Active” each time.
As for `C=CCCC[C@H](NC(=O)[C@H](CO)NC(=O)[C@H](CC(C)C)NC(=O)[C@H](CCC(N)=O)NC(=O)[C@H](CCCC=C)NC(=O)[C@@H](NC(=O)[C@@H](NC(=O)[C@@H](N)CCCCN)[C@@H](C)CC)[C@@H](C)CC)C(=O)N[C@@H](CC(C)C)C(=O)N[C@@H](CO)C(=O)N[C@@H](CCCCN)C(=O)N[C@@H](Cc1cnc[nH]1)C(=O)N[C@@H](C)C(=O)N[C@@H](CCC(=O)O)C(=O)N[C@@H](CCCCN)C(=O)N[C@H](C(=O)N[C@@H](Cc1ccccc1)C(=O)NCC(=O)N[C@@H](CCC(=O)O)C(=O)N[C@@H](CC(C)C)C(=O)N[C@@H](Cc1ccccc1)C(=O)N[C@@H](CCCCN)C(=O)O)[C@@H](C)CC` (H-KII[Gly(pent-4-enyl)]QLS[Gly(pent-4-enyl)]LSKHAEKIFGELFK-OH), the result in the test with MDA-MB-231 [1] was Active.
Same read-out and setting: in the case of `C=CCCC[C@H](NC(=O)[C@H](CCCNC(=N)N)NC(=O)[C@@H](NC(=O)[C@@H](NC(=O)[C@@H](N)CCCC=C)[C@@H](C)CC)[C@@H](C)CC)C(=O)N[C@@H](CC(C)C)C(=O)N[C@@H](CO)C(=O)N[C@@H](CCCCN)C(=O)N[C@@H](CC(C)C)C(=O)N[C@@H](CO)C(=O)N[C@@H](CCCCN)C(=O)N[C@@H](Cc1cnc[nH]1)C(=O)N[C@@H](C)C(=O)N[C@@H](CCC(=O)O)C(=O)N[C@@H](CCCCN)C(=O)N[C@H](C(=O)N[C@@H](Cc1ccccc1)C(=O)NCC(=O)N[C@@H](CCC(=O)O)C(=O)N[C@@H](CC(C)C)C(=O)N[C@@H](Cc1ccccc1)C(=O)N[C@@H](CCCCN)C(=O)O)[C@@H](C)CC` (H-[Gly(pent-4-enyl)]IIR[Gly(pent-4-enyl)]LSKLSKHAEKIFGELFK-OH) it was “Active”.
In the case of `C=CCCC[C@H](NC(=O)[C@H](CCCCN)NC(=O)[C@H](CO)NC(=O)[C@H](CC(C)C)NC(=O)[C@H](CCCC=C)NC(=O)[C@H](CO)NC(=O)[C@H](CC(C)C)NC(=O)[C@H](CCCCN)NC(=O)[C@H](CCCNC(=N)N)NC(=O)[C@@H](NC(=O)[C@@H](NC(=O)[C@@H](N)CCCCN)[C@@H](C)CC)[C@@H](C)CC)C(=O)N[C@@H](C)C(=O)N[C@@H](CCC(=O)O)C(=O)N[C@@H](CCCCN)C(=O)N[C@H](C(=O)N[C@@H](Cc1ccccc1)C(=O)NCC(=O)N[C@@H](CCC(=O)O)C(=O)N[C@@H](CC(C)C)C(=O)N[C@@H](Cc1ccccc1)C(=O)N[C@@H](CCCCN)C(=O)O)[C@@H](C)CC` (H-KIIRKLS[Gly(pent-4-enyl)]LSK[Gly(pent-4-enyl)]AEKIFGELFK-OH), the Activity is 48% in the test on MDA-MB-231 [6], “Dde” in the test on MDA-MB-231 [7], “Dde” in the test on MDA-MB-231 [8] and 40% in test [10]. The result (in the test with MDA-MB-231 [1]; in test [2]; in test [3]; with MDA-MB-231 [9]; with MDA-MB-231 [11]; in test [13]) was Active. Moreover, the Drug uptake entry is “Active” in the test with MDA-MB-231 [12] and “Active” in the test on MDA-MB-231 [4] (dose 2.0 µM, in the assay text read “at 2 uM” for “at 10 uM”).
